Results from ChEMBL document CHEMBL4689842, “EUbOPEN Chemogenomics Library wave 1” (2021).

Columns and labels:
Assay type in all cases: toxicity, cell-based
U2OS [1] = test: Multiplex assay against U2OS; conditions: human
Summary of the method: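 Live cells were stained at seeding with Hoechst33342, BioTracker Green Microtubule Cytoskeleton Dye, MitoTracker Red and Annexin V Alexa Fluor 680, then imaged on a CQ1 microscope at 37°C and 5% CO2 after compound addition. CellPathfinder machine-learning gating split cells into Hoechst high-intensity objects or normal cells. Normal cells were split into healthy, pyknosed or fragmented nuclei, and pyknosed cells into mitotic or apoptotic. Tubulin, mitochondrial-mass and membrane-permeability phenotypes are per cents of healthy-nucleus cells.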

HEK-293T = test: Incucyte cell viability with HEK293T; conditions: human, 10 µM, compound concentration 10 uM; note: filed as whole numbers so only -1 and 0 and 1 occur
U2OS [2] = test: Incucyte cell viability with U2OS; conditions: human, 10 µM, compound concentration 10 uM; note: filed as whole numbers so only -1 and 0 and 1 occur
[3] = 12 h, 1 µM, compound concentration 1 uM, replicate 1
[4] = 12 h, 1 µM, compound concentration 1 uM, replicate 2
[5] = 12 h, 10 µM, compound concentration 10 uM, replicate 1
[6] = 12 h, 10 µM, compound concentration 10 uM, replicate 2
[7] = 24 h, 1 µM, compound concentration 1 uM, replicate 1
[8] = 24 h, 1 µM, compound concentration 1 uM, replicate 2
[9] = 24 h, 10 µM, compound concentration 10 uM, replicate 1
[10] = 24 h, 10 µM, compound concentration 10 uM, replicate 2
[11] = 48 h, 1 µM, compound concentration 1 uM, replicate 1
[12] = 48 h, 1 µM, compound concentration 1 uM, replicate 2
[13] = 48 h, 10 µM, compound concentration 10 uM, replicate 1
[14] = 48 h, 10 µM, compound concentration 10 uM, replicate 2
[15] = 0 h, replicate number 1, timepoint 0 hours
[16] = 24 h, replicate number 1, timepoint 24 hours

Cc1cc2c(cc1N1C(=O)c3cccc4c(CCCO)ccc(c34)C1=O)n(C)c(=O)n2C
Population Apoptotic (%) (U2OS [1]; [3]): 50% | Population Fragmented Nuclei (%) (U2OS [1]; [3]): 11% | Population Healthy Nuclei (%) (U2OS [1]; [3]): 82% | Population Hoechst High Intensity Objects (%) (U2OS [1]; [3]): 6% | Population Membrane Permeable-Phenotype (%) (U2OS [1]; [3]): 4% | Population Mitochondria Different-Phenotype (%) (U2OS [1]; [3]): 7% | Population Mitotic Cells (%) (U2OS [1]; [3]): 50% | Population Normal (%) (U2OS [1]; [3]): 93% | Population Pyknosed Nuclei (%) (U2OS [1]; [3]): 5% | Population Tubulin-Different-Phenotype (%) (U2OS [1]; [3]): 6% | Total Cell Count (U2OS [1]; [3]): 179 | Population Apoptotic (%) (U2OS [1]; [4]): 0% | Population Fragmented Nuclei (%) (U2OS [1]; [4]): 6% | Population Healthy Nuclei (%) (U2OS [1]; [4]): 90% | Population Hoechst High Intensity Objects (%) (U2OS [1]; [4]): 8% | Population Membrane Permeable-Phenotype (%) (U2OS [1]; [4]): 1% | Population Mitochondria Different-Phenotype (%) (U2OS [1]; [4]): 22% | Population Mitotic Cells (%) (U2OS [1]; [4]): 100% | Population Normal (%) (U2OS [1]; [4]): 91% | Population Pyknosed Nuclei (%) (U2OS [1]; [4]): 3% | Population Tubulin-Different-Phenotype (%) (U2OS [1]; [4]): 24% | Total Cell Count (U2OS [1]; [4]): 104 | Population Apoptotic (%) (U2OS [1]; [5]): 54% | Population Fragmented Nuclei (%) (U2OS [1]; [5]): 11% | Population Healthy Nuclei (%) (U2OS [1]; [5]): 72% | Population Hoechst High Intensity Objects (%) (U2OS [1]; [5]): 6% | Population Membrane Permeable-Phenotype (%) (U2OS [1]; [5]): 16% | Population Mitochondria Different-Phenotype (%) (U2OS [1]; [5]): 44% | Population Mitotic Cells (%) (U2OS [1]; [5]): 45% | Population Normal (%) (U2OS [1]; [5]): 93% | Population Pyknosed Nuclei (%) (U2OS [1]; [5]): 15% | Population Tubulin-Different-Phenotype (%) (U2OS [1]; [5]): 68% | Total Cell Count (U2OS [1]; [5]): 166 | Population Apoptotic (%) (U2OS [1]; [6]): 37% | Population Fragmented Nuclei (%) (U2OS [1]; [6]): 20% | Population Healthy Nuclei (%) (U2OS [1]; [6]): 63% | Population Hoechst High Intensity Objects (%) (U2OS [1]; [6]): 9% | Population Membrane Permeable-Phenotype (%) (U2OS [1]; [6]): 29% | Population Mitochondria Different-Phenotype (%) (U2OS [1]; [6]): 77% | Population Mitotic Cells (%) (U2OS [1]; [6]): 62% | Population Normal (%) (U2OS [1]; [6]): 90% | Population Pyknosed Nuclei (%) (U2OS [1]; [6]): 16% | Population Tubulin-Different-Phenotype (%) (U2OS [1]; [6]): 96% | Total Cell Count (U2OS [1]; [6]): 54 | Population Apoptotic (%) (U2OS [1]; [7]): 38% | Population Fragmented Nuclei (%) (U2OS [1]; [7]): 11% | Population Healthy Nuclei (%) (U2OS [1]; [7]): 80% | Population Hoechst High Intensity Objects (%) (U2OS [1]; [7]): 3% | Population Membrane Permeable-Phenotype (%) (U2OS [1]; [7]): 5% | Population Mitochondria Different-Phenotype (%) (U2OS [1]; [7]): 18% | Population Mitotic Cells (%) (U2OS [1]; [7]): 61% | Population Normal (%) (U2OS [1]; [7]): 96% | Population Pyknosed Nuclei (%) (U2OS [1]; [7]): 7% | Population Tubulin-Different-Phenotype (%) (U2OS [1]; [7]): 10% | Total Cell Count (U2OS [1]; [7]): 176 | Population Apoptotic (%) (U2OS [1]; [8]): 40% | Population Fragmented Nuclei (%) (U2OS [1]; [8]): 7% | Population Healthy Nuclei (%) (U2OS [1]; [8]): 87% | Population Membrane Permeable-Phenotype (%) (U2OS [1]; [8]): 0% | Population Mitochondria Different-Phenotype (%) (U2OS [1]; [8]): 27% | Population Mitotic Cells (%) (U2OS [1]; [8]): 60% | Population Pyknosed Nuclei (%) (U2OS [1]; [8]): 5% | Population Tubulin-Different-Phenotype (%) (U2OS [1]; [8]): 17% | Total Cell Count (U2OS [1]; [8]): 96 | Population Apoptotic (%) (U2OS [1]; [9]): 59% | Population Fragmented Nuclei (%) (U2OS [1]; [9]): 15% | Population Healthy Nuclei (%) (U2OS [1]; [9]): 70% | Population Hoechst High Intensity Objects (%) (U2OS [1]; [9]): 3% | Population Membrane Permeable-Phenotype (%) (U2OS [1]; [9]): 5% | Population Mitochondria Different-Phenotype (%) (U2OS [1]; [9]): 35% | Population Mitotic Cells (%) (U2OS [1]; [9]): 40% | Population Normal (%) (U2OS [1]; [9]): 96% | Population Pyknosed Nuclei (%) (U2OS [1]; [9]): 14% | Population Tubulin-Different-Phenotype (%) (U2OS [1]; [9]): 38% | Total Cell Count (U2OS [1]; [9]): 159 | Population Apoptotic (%) (U2OS [1]; [10]): 80% | Population Fragmented Nuclei (%) (U2OS [1]; [10]): 18% | Population Healthy Nuclei (%) (U2OS [1]; [10]): 62% | Population Hoechst High Intensity Objects (%) (U2OS [1]; [10]): 11% | Population Membrane Permeable-Phenotype (%) (U2OS [1]; [10]): 41% | Population Mitochondria Different-Phenotype (%) (U2OS [1]; [10]): 76% | Population Mitotic Cells (%) (U2OS [1]; [10]): 20% | Population Normal (%) (U2OS [1]; [10]): 88% | Population Pyknosed Nuclei (%) (U2OS [1]; [10]): 18% | Population Tubulin-Different-Phenotype (%) (U2OS [1]; [10]): 76% | Total Cell Count (U2OS [1]; [10]): 61 | Population Apoptotic (%) (U2OS [1]; [11]): 65% | Population Fragmented Nuclei (%) (U2OS [1]; [11]): 16% | Population Healthy Nuclei (%) (U2OS [1]; [11]): 72% | Population Hoechst High Intensity Objects (%) (U2OS [1]; [11]): 3% | Population Membrane Permeable-Phenotype (%) (U2OS [1]; [11]): 4% | Population Mitochondria Different-Phenotype (%) (U2OS [1]; [11]): 43% | Population Mitotic Cells (%) (U2OS [1]; [11]): 35% | Population Normal (%) (U2OS [1]; [11]): 96% | Population Pyknosed Nuclei (%) (U2OS [1]; [11]): 11% | Population Tubulin-Different-Phenotype (%) (U2OS [1]; [11]): 16% | Total Cell Count (U2OS [1]; [11]): 187 | Population Apoptotic (%) (U2OS [1]; [12]): 66% | Population Fragmented Nuclei (%) (U2OS [1]; [12]): 6% | Population Healthy Nuclei (%) (U2OS [1]; [12]): 90% | Population Hoechst High Intensity Objects (%) (U2OS [1]; [12]): 10% | Population Membrane Permeable-Phenotype (%) (U2OS [1]; [12]): 9% | Population Mitochondria Different-Phenotype (%) (U2OS [1]; [12]): 49% | Population Mitotic Cells (%) (U2OS [1]; [12]): 33% | Population Normal (%) (U2OS [1]; [12]): 89% | Population Pyknosed Nuclei (%) (U2OS [1]; [12]): 3% | Population Tubulin-Different-Phenotype (%) (U2OS [1]; [12]): 28% | Total Cell Count (U2OS [1]; [12]): 103 | Population Apoptotic (%) (U2OS [1]; [13]): 79% | Population Fragmented Nuclei (%) (U2OS [1]; [13]): 20% | Population Healthy Nuclei (%) (U2OS [1]; [13]): 53% | Population Hoechst High Intensity Objects (%) (U2OS [1]; [13]): 1% | Population Membrane Permeable-Phenotype (%) (U2OS [1]; [13]): 12% | Population Mitochondria Different-Phenotype (%) (U2OS [1]; [13]): 32% | Population Mitotic Cells (%) (U2OS [1]; [13]): 20% | Population Normal (%) (U2OS [1]; [13]): 98% | Population Pyknosed Nuclei (%) (U2OS [1]; [13]): 25% | Population Tubulin-Different-Phenotype (%) (U2OS [1]; [13]): 14% | Total Cell Count (U2OS [1]; [13]): 154 | Population Apoptotic (%) (U2OS [1]; [14]): 88% | Population Fragmented Nuclei (%) (U2OS [1]; [14]): 22% | Population Healthy Nuclei (%) (U2OS [1]; [14]): 45% | Population Hoechst High Intensity Objects (%) (U2OS [1]; [14]): 8% | Population Membrane Permeable-Phenotype (%) (U2OS [1]; [14]): 46% | Population Mitochondria Different-Phenotype (%) (U2OS [1]; [14]): 57% | Population Mitotic Cells (%) (U2OS [1]; [14]): 11% | Population Normal (%) (U2OS [1]; [14]): 91% | Population Pyknosed Nuclei (%) (U2OS [1]; [14]): 31% | Population Tubulin-Different-Phenotype (%) (U2OS [1]; [14]): 30% | Total Cell Count (U2OS [1]; [14]): 62 | Growth Rate (HEK-293T; [15]): 1 | Growth Rate (HEK-293T; [16]): 1 | Growth Rate (U2OS [2]; [15]): 0 | Growth Rate (U2OS [2]; 6 h, replicate number 1, timepoint 6 hours): 0 | Growth Rate (U2OS [2]; 6 h, replicate number 2, timepoint 6 hours): 1 | Growth Rate (U2OS [2]; 12 h, replicate number 1, timepoint 12 hours): 0 | Growth Rate (U2OS [2]; 18 h, replicate number 1, timepoint 18 hours): 0 | Growth Rate (U2OS [2]; 18 h, replicate number 2, timepoint 18 hours): 1 | Growth Rate (U2OS [2]; [16]): 0
